# Target: T1, OR10J5 (Homo sapiens) (UniProt Q8NHC4)
# T1 sequence (whole entry): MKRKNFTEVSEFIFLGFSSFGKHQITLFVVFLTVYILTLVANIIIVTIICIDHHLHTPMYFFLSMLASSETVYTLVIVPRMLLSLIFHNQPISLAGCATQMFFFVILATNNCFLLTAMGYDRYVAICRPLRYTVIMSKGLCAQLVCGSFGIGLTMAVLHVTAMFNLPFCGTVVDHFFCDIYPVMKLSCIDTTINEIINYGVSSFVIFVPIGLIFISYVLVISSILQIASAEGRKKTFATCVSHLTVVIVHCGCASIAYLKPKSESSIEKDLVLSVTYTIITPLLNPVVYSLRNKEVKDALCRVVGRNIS
# Settings: stereoisomer not certain
# Outline: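 Transient luciferase assays in mammalian cell lines were common, though methods varied by source. The values come from published papers and their supplementary material, with extra details from the original authors when needed. Responsive refers to a measured signal the original authors judged statistically different from baseline, and non-responsive (inactive) to the remainder.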
# 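Further: active if original authors judged signal statistically different from baseline.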
smiles,measurement,value
CC(=O)OCC=C(C)C,odorant receptor agonist call,inactive
